# Measurements from ChEMBL document CHEMBL1641563, “Synthesis and antihyperglycemic activity of phenolic C-glycosides” (2011).
# Assays:
# Assay type in all cases: functional
# [1] = tested on: Rattus norvegicus; assay: Antihyperglycemic activity against streptozotocin-induced Sprague-Dawley albino rat diabetic model assessed as area under the 0 to 24 hrs blood glucose response curve (0-24 hrs AUC) at 25 mg/kg, po after 48 hrs by glucometer
# Outline: (§1)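 Male Sprague–Dawley rats, fasted overnight, received STZ 60 mg/kg ip in 0.1 M citrate pH 4.5. Rats with glucose 140–270 mg/dl at 48 h were used, n = 5 per group. Compound was given at 25 mg/kg orally in 1.0% gum acacia, with vehicle controls, and a sucrose load of 2.5 g/kg followed 30 min later. Glucose was read by glucometer at 1–6 h and 24 h. Percent activity came from AUC versus control, with Dunnett's test.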
# [2] = tested on: Rattus norvegicus; assay: Antihyperglycemic activity against streptozotocin-induced Sprague-Dawley albino rat diabetic model assessed as reduction in blood glucose at 25 mg/kg, po after 24 hrs; parameters: scale not given: the % may be the effect or the level left; outline: as §1
# [3] = tested on: Rattus norvegicus; assay: Antihyperglycemic activity against streptozotocin-induced Sprague-Dawley albino rat diabetic model assessed as area under the 0 to 5 hrs blood glucose response curve (0-5 hrs AUC) at 25 mg/kg, po after 48 hrs by glucometer; outline: as §1
# [4] = tested on: L6; assay: Antihyperglycemic activity against rat L6 cells assessed as increase in glucose uptake by liquid scintillation counting; parameters: concentration or dose not given beside the values
# Outline: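 L6 myoblasts were grown in DMEM with 10% FBS, then differentiated into myotubes for 7–8 days in 2% FBS. Myotubes were treated with compound at 10 or 50 µM for 18 h and washed in Krebs–Ringer HEPES. Uptake of 2-deoxy-[3H]-D-glucose (3 µCi, plus 20 µM unlabelled) was measured over 15 min. Non-specific uptake was taken with 10 µM cytochalasin B. Counts (cpm/well) were compared with controls.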
Compound,Activity [1] [%],Activity [2] [%],Activity [3] [%],Activity [4] [%]
O=C1c2c(cc(O)c([C@@H]3O[C@H](CO)[C@@H](O)[C@H](O)[C@H]3O)c2O)OC(c2ccc(O)cc2)C1O (stereo not given in full),23.8,23.8,23.8,–
O=C(CC(O)c1ccc(O)c(O)c1)c1ccc(O)c([C@@H]2O[C@H](CO)[C@@H](O)[C@H](O)[C@H]2O)c1O (stereo not given in full),19.5,–,20,–
O=c1c(O)c(-c2ccc(O)c(O)c2)oc2cc(O)c([C@@H]3O[C@H](CO)[C@@H](O)[C@H](O)[C@H]3O)c(O)c12,8.56,–,15.6,–
O=C1CC(c2ccc(O)cc2)Oc2cc(O)c([C@@H]3O[C@H](CO)[C@@H](O)[C@H](O)[C@H]3O)c(O)c21 (stereo not given in full),15.1,–,8.41,12.2
O=c1c(O)c(-c2ccc(O)cc2)oc2cc(O)c([C@@H]3O[C@H](CO)[C@@H](O)[C@H](O)[C@H]3O)c(O)c12,23.5,–,16.7,12.2
O=C1c2ccc(O)c([C@@H]3O[C@H](CO)[C@@H](O)[C@H](O)[C@H]3O)c2OC1(O)Cc1ccc(O)cc1 (stereo not given in full),7.9,–,1.99,–
O=C1Oc2c(ccc(O)c2[C@@H]2O[C@H](CO)[C@@H](O)[C@H](O)[C@H]2O)/C1=C\c1ccc(O)cc1,29,–,17.2,16
O=C(CCc1ccccc1)c1c(O)cc(O)c([C@@H]2O[C@H](CO)[C@@H](O)[C@H](O)[C@H]2O)c1O,26.5,26.5,22.3,11.6
O=c1cc(-c2ccc(O)c(O)c2)oc2c([C@@H]3O[C@H](CO)[C@@H](O)[C@H](O)[C@H]3O)c(O)ccc12,16.1,–,14.3,–
CN(C)C(=N)NC(=N)N [METFORMIN],24.1,–,27.2,19.4
COC(=O)c1c(O)c([C@@H]2O[C@H](CO)[C@@H](O)[C@H](O)[C@H]2O)c(O)c([C@@H]2O[C@H](CO)[C@@H](O)[C@H](O)[C@H]2O)c1O,7.78,–,11.5,10.8
OC[C@H]1O[C@@H](c2c(O)cccc2O)[C@H](O)[C@@H](O)[C@@H]1O,22.3,–,12.7,–
O=C1c2c(cc(O)c([C@@H]3O[C@H](CO)[C@@H](O)[C@H](O)[C@H]3O)c2O)OC(c2ccc(O)c(O)c2)C1O (stereo not given in full),12.8,–,17.6,10.2
CC(=O)c1c(O)cc(O)c([C@@H]2O[C@H](CO)[C@@H](O)[C@H](O)[C@H]2O)c1O,20.9,–,18,15.3
COc1cc(OC)c([C@@H]2O[C@H](CO)[C@@H](O)[C@H](O)[C@H]2O)c(OC)c1C(=O)/C=C/c1ccc(C(C)C)cc1,33.6,33.6,34.9,–
COC(=O)c1c(O)cc(O)c([C@@H]2O[C@H](CO)[C@@H](O)[C@H](O)[C@H]2O)c1O,2.9,–,7.27,–
OC[C@H]1O[C@@H](c2c(O)ccc3cc(Cc4ccc(O)cc4)oc23)[C@H](O)[C@@H](O)[C@@H]1O,11.2,–,9.78,–
